Laboratory results from the RNAGym collection of RNA variant scans (doi:10.1126/science.aae0568).
Variants at the floor of the assay were thinned out.

B1: tRNA (parent)
chain: GUUCCGUUGGCGUAAUGGUAACGCGUCUCCCUCCUAAGGAGAAGACUGCGGGUUCGAGUCCCGUACGGAACG

Variants of: B1
Assay: yeast fitness relative to wild type (ratio to wild type); higher = fitter; tRNA-Arg(CCU), competitive growth, 37 C, YPD
In short: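 Start and end populations of a pooled competition were compared by 100-nucleotide paired-end sequencing of gene amplicons. The Saccharomyces cerevisiae strains carried tRNA-Arg(CCU) gene variants at the native genomic locus, synthesised with a 3% per-site mutation rate at 69 sites, and competed in YPD at 37°C for 24 hours in six parallel replicates. Darwinian fitness relative to wild type was based on the change in genotype frequencies. Genotypes required ≥ 100 starting reads, and estimates < 0.5 were set to 0.5.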

Going from U8G A20U A36G to U2G A21C C22U C60G, the yeast fitness falls from 0.635 to no more than 0.5.

U32G G39C A57U U59A A69C and A36C G48A A57U cannot be ordered by yeast fitness: no more than 0.5 for the first, no more than 0.5 for the second.

First: A15C U47A A65C
Second: C24G A37U C49U U59A
The yeast fitness of the first is higher: 0.561 for the first, no more than 0.5 for the second.

First: U35A A36U C61U
Second: U16A C24G
The yeast fitness of the first is lower: no more than 0.5 for the first, 0.528 for the second.

First: U2A G17C C22G A40C
Second: G52A G63A
The yeast fitness of the first is lower: no more than 0.5 for the first, 0.546 for the second.

U8C C34G G48C U59C C60A A65G and C31A C33G A36U C60U U64G A65U A69C cannot be ordered by yeast fitness: no more than 0.5 for the first, no more than 0.5 for the second.

First: U3C G9A U13G U26C
Second: U28A U64C
The yeast fitness of the first is lower: no more than 0.5 for the first, 0.834 for the second.

Compared with C4G C24U U59C, U8A A20U A70C is higher in yeast fitness: no more than 0.5 for the first, 0.56 for the second.

C11A A36C A42G U47C G67A and G10A U16A C49A G50A G68C cannot be ordered by yeast fitness: no more than 0.5 for the first, no more than 0.5 for the second.

Going from C5U G51C to U32A A70C, the yeast fitness rises from 0.691 to 0.741.

First: U7C G41A A42C G50C A70G
Second: G10A A15U A36G U47G A65U
The yeast fitness of the first is higher: 0.571 for the first, no more than 0.5 for the second.

First: A14G U19C G68A
Second: U3C C31U G52A
The yeast fitness of the first is lower: 0.559 for the first, 0.671 for the second.

A14G U19A C27U C34U C66U and U7G G41C G58C cannot be ordered by yeast fitness: no more than 0.5 for the first, no more than 0.5 for the second.

First: A15G A45U A70U
Second: C4U G6A C34U
The yeast fitness of the first is higher: 0.692 for the first, no more than 0.5 for the second.

Compared with U35C G48C, A15C G18A U19G G58C is lower in yeast fitness: 0.973 for the first, no more than 0.5 for the second.

A15C G25C C29U U35C A43U A69U and G23C C29U C49A C61U cannot be ordered by yeast fitness: no more than 0.5 for the first, no more than 0.5 for the second.

Compared with C30U G39A A40G U53C G67A, A21G U28A C29U G58A is higher in yeast fitness: no more than 0.5 for the first, 0.528 for the second.

Going from G12A C22A A36G A37G A57U to U8A C11U, the yeast fitness rises from no more than 0.5 to 0.633.

First: A37U C61G
Second: U8A C22U G38C C49G
The yeast fitness of the first is lower: 0.529 for the first, 0.602 for the second.

Compared with C30U U32A, G63A C66G A69G is lower in yeast fitness: 0.883 for the first, no more than 0.5 for the second.

Compared with U26G C66U, C5G A20G A40G G44A C46G C60G C61U G63A is lower in yeast fitness: 0.862 for the first, no more than 0.5 for the second.

Compared with G9C A15G C27A C31G G50A, A21C G41A G48C G51C G52C is lower in yeast fitness: 0.642 for the first, no more than 0.5 for the second.

Going from A15G C49U to A20U A21G C61U, the yeast fitness falls from 1.07 to no more than 0.5.

C5U U8C A20G C30A A57U C61U and G6A C11G A21G C27G C29U U35G cannot be ordered by yeast fitness: no more than 0.5 for the first, no more than 0.5 for the second.

Going from G38A C62U A70U to U13C U16G C49G, the yeast fitness rises from 0.577 to 0.617.

First: C5U C11A
Second: A36G A65G A70G
The yeast fitness of the first is lower: 0.586 for the first, 0.639 for the second.

First: C5U A21U C29U C30G A70U
Second: A14G G23A U64G A69U
The yeast fitness of the first is higher: 0.543 for the first, no more than 0.5 for the second.

Compared with U7A G10A C60U, A20G C24U G25A U35A C60U A70G is higher in yeast fitness: 0.607 for the first, 0.655 for the second.

C11U U13G U19A C22G G25A G48A A69U and C4A C27G A42G U53A cannot be ordered by yeast fitness: no more than 0.5 for the first, no more than 0.5 for the second.

Compared with A14U A37U U47C, C62A C66G is higher in yeast fitness: no more than 0.5 for the first, 0.718 for the second.

First: A15U U47C C49G C55U A65U
Second: C27U G39A G68U
The yeast fitness of the first is lower: 0.531 for the first, 0.54 for the second.

Going from A40G U64C to G12A A21U, the yeast fitness falls from 0.972 to 0.729.

First: C4G A45U
Second: A14G C30A C46U G52C C66U
The yeast fitness of the first is higher: 0.91 for the first, no more than 0.5 for the second.

First: G10A G48A A69C
Second: C24U A42C
The yeast fitness of the first is lower: 0.628 for the first, 0.994 for the second.

C4A A14G C24U U32G A43G A65U and A15C G44A U53C U64C cannot be ordered by yeast fitness: no more than 0.5 for the first, no more than 0.5 for the second.

First: C5U A37U A42U G67A
Second: G12A A21G G48A A65U
The yeast fitness of the first is lower: no more than 0.5 for the first, 0.534 for the second.

U3C A21U C34A G52A C61G G63A and G10A A14U C31A C46A A65U cannot be ordered by yeast fitness: no more than 0.5 for the first, no more than 0.5 for the second.

U3C C5G A40G and G17C C22G G52A cannot be ordered by yeast fitness: no more than 0.5 for the first, no more than 0.5 for the second.

Compared with G38A G58C C66U, C11G A42U A65G C66G G68A is lower in yeast fitness: 0.588 for the first, no more than 0.5 for the second.

C30U C31U A37G A43G G52A and C11G C24A U28G A36G G63A cannot be ordered by yeast fitness: no more than 0.5 for the first, no more than 0.5 for the second.

Going from G10C U19A A37C G50U to C11U A20G C29G C34G U54C, the yeast fitness falls from 0.526 to no more than 0.5.

First: A43G A45G A70G
Second: G25C C33U C49A U53A G67A
The yeast fitness of the first is higher: 0.532 for the first, no more than 0.5 for the second.

A36G A43G A57C A65U and C11A G23C A42C A43C cannot be ordered by yeast fitness: no more than 0.5 for the first, no more than 0.5 for the second.

Compared with C5G A21G G41A, C27A A36U A37U G48C C61U is lower in yeast fitness: 0.503 for the first, no more than 0.5 for the second.

First: A14G C34U C49A C60U
Second: C4U G12A A20G C22U U35A A45C
The yeast fitness of the first is higher: 0.512 for the first, no more than 0.5 for the second.

A37U U53G G56A A70C and U7A C27U C55U cannot be ordered by yeast fitness: no more than 0.5 for the first, no more than 0.5 for the second.

Compared with U28C G38C A45U G68A A69C, G9A U53G is higher in yeast fitness: no more than 0.5 for the first, 0.661 for the second.

Compared with A15U C24U A65G, A20C A21C C27U C46A is higher in yeast fitness: 0.53 for the first, 0.6 for the second.

C4A G48C G51C A57U G68C and C24U G44A C60U C62A cannot be ordered by yeast fitness: no more than 0.5 for the first, no more than 0.5 for the second.

G9C A20U C27G A42C C49U A65C and A14C C27U C34G G51A G67U cannot be ordered by yeast fitness: no more than 0.5 for the first, no more than 0.5 for the second.

First: U32A C49U G68A
Second: C22G C31U U64C
The yeast fitness of the first is lower: no more than 0.5 for the first, 0.748 for the second.

G12A A43U A45C C49U G67C and C22U A42U C49G cannot be ordered by yeast fitness: no more than 0.5 for the first, no more than 0.5 for the second.

Compared with A14U A15C C31G A43U, C11A C46U A70G is lower in yeast fitness: 0.627 for the first, 0.56 for the second.

First: C4G G10C C27G A37G G39A
Second: U7C C29G
The yeast fitness of the first is lower: no more than 0.5 for the first, 0.677 for the second.

Compared with A42G C46U A57C, C22G C27G C31G C49U C61G A69U is higher in yeast fitness: no more than 0.5 for the first, 0.534 for the second.

A14C C24A C61A and C24A A40U C49U C62A C66A cannot be ordered by yeast fitness: no more than 0.5 for the first, no more than 0.5 for the second.

U13A G18C A20C C24U C30U A40C G68C and U19A C22U A40U G51C cannot be ordered by yeast fitness: no more than 0.5 for the first, no more than 0.5 for the second.

First: C11A U35A C61U C62U C66A
Second: A20U U32C C55U
The yeast fitness of the first is lower: no more than 0.5 for the first, 0.55 for the second.

C5A C11A C24U U26C C29U C31G A42G and U16C A21C C22U cannot be ordered by yeast fitness: no more than 0.5 for the first, no more than 0.5 for the second.

First: C29G G63A
Second: C11G U32C
The yeast fitness of the first is higher: 0.646 for the first, 0.597 for the second.

Going from U3C C27U G50A to C24U C29A A36G C55G A70C, the yeast fitness falls from 0.648 to no more than 0.5.

First: C5A C27U C31G A43C C49G G52C U59A
Second: A42G C46U A65C
The yeast fitness of the first is lower: no more than 0.5 for the first, 0.665 for the second.

Going from A42G G50A to C5U U13C U35G C49U, the yeast fitness falls from 0.842 to 0.608.

U2G A57U G67C and U8A C34U C55G cannot be ordered by yeast fitness: no more than 0.5 for the first, no more than 0.5 for the second.

Going from C33A C34A G56A to C4U A45U G68C, the yeast fitness rises from no more than 0.5 to 0.7.

Going from A20G A36C C49G U54C to G39A C66U, the yeast fitness rises from no more than 0.5 to 0.797.

Compared with U7A G9C A14G G17C G48A, U3A A36G G68A A70C is higher in yeast fitness: no more than 0.5 for the first, 0.566 for the second.

First: G17A C22A A45C C46U
Second: C31A C49A C60U
The yeast fitness of the first is higher: 0.578 for the first, no more than 0.5 for the second.

C4U C24U C27A C60G G67C and C11G A20U A45C cannot be ordered by yeast fitness: no more than 0.5 for the first, no more than 0.5 for the second.

Compared with G23A A43U C62U, G6A C34A A40U U59G is lower in yeast fitness: 0.751 for the first, no more than 0.5 for the second.

Going from A15U G63C C66G to G17A C49U, the yeast fitness rises from no more than 0.5 to 0.892.

Going from G10C U19A C31G A42G to G10A U16A U28A A70U, the yeast fitness falls from 0.627 to no more than 0.5.

Compared with U2A C27A C49G A57U C66U, A42G G63A is higher in yeast fitness: 0.639 for the first, 0.684 for the second.

Going from C34A A37U G44A G51A C55A to A15C G67C, the yeast fitness rises from 0.603 to 0.684.

U8A A14G C31U G58A C61G C66U and C4U C5G C31G G50C cannot be ordered by yeast fitness: no more than 0.5 for the first, no more than 0.5 for the second.

First: C27U C34U U47C U53G A69U
Second: A45C A70U
The yeast fitness of the first is lower: no more than 0.5 for the first, 0.862 for the second.

Going from C24U C33U C34G A40U G67A to C24G U54C G67C, the yeast fitness falls from 0.541 to no more than 0.5.

U13A A15C C33G C49U A69C and C24A C29U C30U cannot be ordered by yeast fitness: no more than 0.5 for the first, no more than 0.5 for the second.

Going from C27U U35G A40C A57C G67U to U7A U28A U32G G50C U54C, the yeast fitness falls from 0.612 to no more than 0.5.

First: G44A G68A
Second: U2C C11G
The yeast fitness of the first is higher: 0.802 for the first, 0.617 for the second.

Going from C4G A37U to A14G A15C C46A A69U, the yeast fitness falls from 0.681 to no more than 0.5.

First: C4A G41C C49U
Second: U7C A21G A42U G58A
The yeast fitness of the first is lower: no more than 0.5 for the first, 0.552 for the second.

A15U A20U C24U A65G A70C and C4G C30A A42U C55U C66A cannot be ordered by yeast fitness: no more than 0.5 for the first, no more than 0.5 for the second.

Variant A15U C30U has a yeast fitness of 0.859.
